From ChEMBL document CHEMBL1147809, “Tumor-cell-targeted methionine-enkephalin analogues containing unnatural amino acids: design, synthesis, and in vitro antitumor activity” (2006)
*1 amine or outer side, *2 acyl side, *3 side chain or, on linkers, in order; H or OH if unused. Where a SMILES comes first, the peptide text is derived from it. [ ]: non-standard residue; d: D form. X2 = O=C(C1(N[*:1])C2CC3CC(C2)CC1C3)[*:2]

Assays:
Type in all cases: functional
HeLa [1] = test: Antiproliferative activity against human HeLa cell line at 1 uM relative to control
Procedure, shortened: (§1)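 Cells from ATCC grown as monolayers in DMEM with 10% FBS, 2 mM glutamine, penicillin/streptomycin, 37 °C, 5% CO2. Seeded at 2 × 10^4 cells/mL, and after 24 h the medium was replaced with fresh medium containing compound (water/10% DMSO stock, PBS working dilutions 10^-3 to 10^-6 M). Exposure was 72 h, then MTT read-out. Growth % = (A_peptide − A_blank)/(A_control − A_blank) × 100, with inhibition taken relative to untreated cells. Values are means of three experiments run in triplicate.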

HEp-2 [2] = test: Antiproliferative activity against human HEp2 cell line at 1 uM relative to control; procedure, shortened: as §1
HBL [3] = test: Antiproliferative activity against human HBL cell line at 10 uM relative to control; procedure, shortened: as §1
HT-29 [4] = test: Antiproliferative activity against human HT29 cell line at 10 uM relative to control; procedure, shortened: as §1
Caco-2 [5] = test: Antiproliferative activity against human Caco-2 cell line at 1 uM relative to control; procedure, shortened: as §1
SW-620 [6] = test: Antiproliferative activity against human SW620 cell line at 1000 uM relative to control; procedure, shortened: as §1
HT-29 [7] = test: Antiproliferative activity against human HT29 cell line at 1000 uM relative to control; procedure, shortened: as §1
HeLa [8] = test: Antiproliferative activity against human HeLa cell line at 100 uM relative to control; procedure, shortened: as §1
HEp-2 [9] = test: Antiproliferative activity against human HEp2 cell line at 10 uM relative to control; procedure, shortened: as §1
SW-620 [10] = test: Antiproliferative activity against human SW620 cell line at 100 uM relative to control; procedure, shortened: as §1
Caco-2 [11] = test: Antiproliferative activity against human Caco-2 cell line at 100 uM relative to control; procedure, shortened: as §1
HT-29 [12] = test: Antiproliferative activity against human HT29 cell line at 1 uM relative to control; procedure, shortened: as §1
HEp-2 [13] = test: Antiproliferative activity against human HEp2 cell line at 100 uM relative to control; procedure, shortened: as §1
MCF7 [14] = test: Antiproliferative activity against human MCF7 cell line at 1 uM relative to control; procedure, shortened: as §1
Caco-2 [15] = test: Antiproliferative activity against human Caco-2 cell line at 1000 uM relative to control; procedure, shortened: as §1
Caco-2 [16] = test: Antiproliferative activity against human Caco-2 cell line at 10 uM relative to control; procedure, shortened: as §1
SW-620 [17] = test: Antiproliferative activity against human SW620 cell line at 10 uM relative to control; procedure, shortened: as §1
HeLa [18] = test: Antiproliferative activity against human HeLa cell line at 1000 uM relative to control; procedure, shortened: as §1
HEp-2 [19] = test: Antiproliferative activity against human HEp2 cell line at 1000 uM relative to control; procedure, shortened: as §1
HeLa [20] = test: Antiproliferative activity against human HeLa cell line at 10 uM relative to control; procedure, shortened: as §1
MCF7 [21] = test: Antiproliferative activity against human MCF7 cell line at 1000 uM relative to control; procedure, shortened: as §1
HBL [22] = test: Antiproliferative activity against human HBL cell line at 1 uM relative to control; procedure, shortened: as §1
MCF7 [23] = test: Antiproliferative activity against human MCF7 cell line at 100 uM relative to control; procedure, shortened: as §1
SW-620 [24] = test: Antiproliferative activity against human SW620 cell line at 1 uM relative to control; procedure, shortened: as §1
HT-29 [25] = test: Antiproliferative activity against human HT29 cell line at 100 uM relative to control; procedure, shortened: as §1
HBL [26] = test: Antiproliferative activity against human HBL cell line at 100 uM relative to control; procedure, shortened: as §1
MCF7 [27] = test: Antiproliferative activity against human MCF7 cell line at 10 uM relative to control
Procedure, shortened: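 MTT assay on monolayer cells grown in DMEM with 10% FBS, 2 mM glutamine, penicillin and streptomycin, at 37 °C in 5% CO2. Cells were plated at 2 × 10^4 cells/mL on day 0. After 24 h the medium was replaced with fresh medium containing compound (working dilutions in PBS from 10% DMSO/water stock), then incubated 72 h. Percent growth inhibition was calculated against untreated cells after blank subtraction. Values are means of three experiments run in triplicate.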

HBL [28] = test: Antiproliferative activity against human HBL cell line at 1000 uM relative to control; procedure, shortened: as §1

Structure (SMILES) | inhibition at 1 µM (HEp-2 [2]) [%] | inhibition at 10 µM (HBL [3]) [%] | inhibition at 10 µM (HT-29 [4]) [%] | inhibition at 1 µM (Caco-2 [5]) [%] | inhibition at 1000 µM (SW-620 [6]) [%] | inhibition at 1000 µM (HT-29 [7]) [%] | inhibition at 100 µM (HeLa [8]) [%] | inhibition at 10 µM (HEp-2 [9]) [%] | inhibition at 100 µM (SW-620 [10]) [%] | inhibition at 100 µM (Caco-2 [11]) [%] | inhibition at 1 µM (HT-29 [12]) [%] | inhibition at 100 µM (HEp-2 [13]) [%] | inhibition at 1000 µM (Caco-2 [15]) [%] | inhibition at 10 µM (Caco-2 [16]) [%] | inhibition at 10 µM (SW-620 [17]) [%] | inhibition at 1000 µM (HeLa [18]) [%] | inhibition at 1000 µM (HEp-2 [19]) [%] | inhibition at 10 µM (HeLa [20]) [%] | inhibition at 1000 µM (MCF7 [21]) [%] | inhibition at 1000 µM (HBL [28]) [%] | other results
CSCC[C@H](NC(=O)[C@H](Cc1ccccc1)NC(=O)CNC(=O)CNC(=O)[C@@H](N)Cc1ccc(O)cc1)C(=O)O | 5.2 | 1 | 15.9 | 4.2 | 19.1 | 19.3 | 12 | 4.5 | 15.3 | 8.4 | 14 | 2.4 | 3.2 | 6.4 | 12.7 | 22.3 | 3.3 | 11.4 | 15.4 | 10.8 | inhibition at 1 µM (HeLa [1]): 2.3%; inhibition at 1 µM (MCF7 [14]): 3.6%; inhibition at 1 µM (HBL [22]): 0.4%; inhibition at 100 µM (MCF7 [23]): 7.6%; inhibition at 1 µM (SW-620 [24]): 18.9%; inhibition at 100 µM (HT-29 [25]): 16.1%; inhibition at 100 µM (HBL [26]): 4.5%; inhibition at 10 µM (MCF7 [27]): 4.1%
N[C@@H](Cc1ccc(O)cc1)C(=O)N[C@@H](C(=O)NCC(=O)O)C1C2CC3CC(C2)CC1C3 (stereo partly drawn) | 4.6 | 1.2 | 3.8 | 8.1 | 25.3 | 22.4 | 11.6 | 4.9 | 13.5 | 8.1 | 7.6 | 12.6 | 8.6 | 6.9 | 13.5 | 28.2 | 26.4 | 11.7 | 15.6 | 19.4 | inhibition at 1 µM (HeLa [1]): 11%; inhibition at 1 µM (SW-620 [24]): 17%; inhibition at 100 µM (HT-29 [25]): 12.4%; inhibition at 100 µM (HBL [26]): 3.3%
CSCC[C@H](NC(=O)[C@H](Cc1ccccc1)NC(=O)CNC(=O)CNC(=O)[C@@H](N)Cc1ccc(O)cc1)C(=O)NC1(C(=O)O)C2CC3CC(C2)CC1C3 (stereo partly drawn) (H-YGGFM[X2]-OH) |  | 70.7 |  |  |  | 9.2 |  | 3.9 |  |  |  |  | 47 | 11.1 |  | 9.3 | 45 |  | 25.9 | 34.4 | inhibition at 1 µM (MCF7 [14]): 2.2%; inhibition at 1 µM (HBL [22]): 4.1%; inhibition at 100 µM (MCF7 [23]): 6.9%; inhibition at 10 µM (MCF7 [27]): 7.1%
N[C@@H](Cc1ccc(O)cc1)C(=O)NC1(C(=O)O)C2CC3CC(C2)CC1C3 (stereo partly drawn) | 14.2 | 14 | 1.6 | 3.5 | 58.2 | 26.5 | 8.2 | 19.7 | 28.1 | 18.9 | 9.8 | 24.9 | 26.4 | 22.7 | 16.5 | 36.1 | 30.4 | 10 | 7.5 | 14 | inhibition at 1 µM (HBL [22]): 6.5%; inhibition at 1 µM (SW-620 [24]): 12.9%; inhibition at 100 µM (HT-29 [25]): 5.4%; inhibition at 100 µM (HBL [26]): 7.5%; inhibition at 10 µM (MCF7 [27]): 2.4%
N[C@@H](Cc1ccc(O)cc1)C(=O)N[C@@H](C(=O)O)C1C2CC3CC(C2)CC1C3 (stereo partly drawn) | 8.5 | 4.7 | 8.3 | 22.2 | 18.7 | 21.8 | 11 | 4.9 | 9.4 | 17.5 | 0.7 | 1.9 | 16 | 21.4 | 10 | 20.5 | 16.2 | 17.1 | 18.7 | 7.3 | inhibition at 1 µM (HeLa [1]): 7.2%; inhibition at 1 µM (MCF7 [14]): 1.6%; inhibition at 1 µM (HBL [22]): 3%; inhibition at 100 µM (MCF7 [23]): 7.7%; inhibition at 1 µM (SW-620 [24]): 10.7%; inhibition at 100 µM (HT-29 [25]): 10.5%; inhibition at 100 µM (HBL [26]): 2.7%; inhibition at 10 µM (MCF7 [27]): 2.6%
